Measured values reported in ChEMBL document CHEMBL1126705, “16 beta-([18F]fluoro)estrogens: systematic investigation of a new series of fluorine-18-labeled estrogens as potential imaging agents for estrogen-receptor-positive breast tumors” (J Med Chem, 1993).

Experiments:
Rattus norvegicus [1] = assay: Tested in vivo for the biodistribution in rat uterus/blood at 1 hour after intravenous dose of 15 microCi of the drug and 15 micro g of estradiol; assay type: ADME, organism-based
Procedure, shortened: (§1)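 Female Sprague-Dawley rats, 25 days old (~40–53 g), ether-anesthetized, given the 18F-labeled estrogen iv via femoral vein in 10% ethanol saline. […] Others were sacrificed by decapitation at 1 or 3 h. Blood and organs were excised, weighed and gamma counted as % injected dose/g, mean ± SD, typically n = 5 (4–6).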

Rattus norvegicus [2] = assay: Tested in vivo for the biodistribution in rat uterus/muscle after 3 hours following an intravenous dose of 15 microCi of drug in 10%ethanol saline; assay type: ADME, organism-based, Muscle tissue; procedure, shortened: as §1
Rattus norvegicus [3] = assay: Tested in vivo for the biodistribution in rat uterus/muscle at 1 hour after intravenous dose of 15 microCi of the drug and 15 ug of estradiol; assay type: ADME, organism-based, Muscle tissue; procedure, shortened: as §1
Rattus norvegicus [4] = assay: Tested in vivo for the biodistribution in blood of female rat after 3 hours following an intravenous dose of 15 microCi of drug in 10%ethanol saline; assay type: ADME, organism-based
Procedure, shortened: (§2)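 Ether-anesthetized 25-day-old female Sprague-Dawley rats (~40–53 g) got the [18F] tracer in 10% ethanol saline via femoral vein. Rats were decapitated at 1 or 3 h, and blood and organs were weighed and gamma-counted. Values are % injected dose/g as mean ± SD, n = 5 per time point.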

Rattus norvegicus [5] = assay: Tested in vivo for the biodistribution in rat bone at 1 hour after intravenous dose of 15 microCi of drug in 10%ethanol saline; assay type: ADME, organism-based, Bone element; procedure, shortened: as §2
Rattus norvegicus [6] = assay: Tested in vivo for the biodistribution in rat bone at 1 hour after intravenous dose of 15 microCi of the drug and 15 ug of estradiol; assay type: ADME, organism-based, Bone element
Rattus norvegicus [7] = assay: Tested in vivo for the biodistribution in rat fat after 3 hours following an intravenous dose of 15 microCi of drug in 10%ethanol saline; assay type: ADME, organism-based, Adipose tissue; procedure, shortened: as §2
Rattus norvegicus [8] = assay: Tested in vivo for the biodistribution in rat ovaries after 3 hours following an intravenous dose of 120 microCi of drug in 10%ethanol saline; assay type: ADME, organism-based, Female gonad
Procedure, shortened: (§3)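 Immature (25-day-old) female Sprague-Dawley rats, ether-anesthetized, given the fluorine-18-labeled estrogen by femoral vein injection in 10% ethanol saline. […] Other groups were killed by decapitation at 1 or 3 h. Blood and organs were weighed and gamma-counted. Data are % injected dose/g, mean ± SD, typically n = 5 per group.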

Rattus norvegicus [9] = assay: Tested in vivo for the biodistribution in rat ovaries at 1 hour after intravenous dose of 15 microCi of the drug and 15 ug of estradiol; assay type: ADME, organism-based, Female gonad; procedure, shortened: as §3
Rattus norvegicus [10] = assay: Tested in vivo for the biodistribution in rat muscle at 1 hour after intravenous dose of 15 microCi of drug in 10%ethanol saline; assay type: ADME, organism-based, Muscle tissue; procedure, shortened: as §3
Rattus norvegicus [11] = assay: Tested in vivo for the biodistribution in rat muscle at 1 hour after intravenous dose of 15 microCi of the drug and 15 ug of estradiol; assay type: ADME, organism-based, Muscle tissue; procedure, shortened: as §3
Rattus norvegicus [12] = assay: Tested in vivo for the biodistribution in rat fat at 1 hour after intravenous dose of 15 microCi of drug in 10%ethanol saline; assay type: ADME, organism-based, Adipose tissue; procedure, shortened: as §2
Rattus norvegicus [13] = assay: Tested in vivo for the biodistribution in rat fat at 1 hour after intravenous dose of 15 microCi of the drug and 15 ug of estradiol; assay type: ADME, organism-based, Adipose tissue
Rattus norvegicus [14] = assay: Tested in vivo for the biodistribution in rat thymus after 3 hours following an intravenous dose of 15 microCi of drug in 10%ethanol saline; assay type: ADME, organism-based; procedure, shortened: as §3
Rattus norvegicus [15] = assay: Tested in vivo for the biodistribution in rat thymus at 1 hour after intravenous dose of 15 microCi of drug in 10%ethanol saline; assay type: ADME, organism-based; procedure, shortened: as §3
Rattus norvegicus [16] = assay: Tested in vivo for the biodistribution in rat thymus at 1 hour after intravenous dose of 15 microCi of the drug and 15 micro g of estradiol; assay type: ADME, organism-based; procedure, shortened: as §3
Rattus norvegicus [17] = assay: Tested in vivo for the biodistribution in rat uterus after 3 hours following an intravenous dose of 15 microCi of drug in 10%ethanol saline; assay type: ADME, organism-based; procedure, shortened: as §3
Rattus norvegicus [18] = assay: Tested in vivo for the biodistribution in rat uterus at 1 hour after intravenous dose of 15 microCi of drug in 10%ethanol saline; assay type: ADME, organism-based; procedure, shortened: as §1
Rattus norvegicus [19] = assay: Tested in vivo for the biodistribution in rat uterus at 1 hour after intravenous dose of 15 microCi of the drug and 15 micro g of estradiol; assay type: ADME, organism-based; procedure, shortened: as §1
Rattus norvegicus [20] = assay: Tested in vivo for the biodistribution in rat uterus/blood at 1 hour after intravenous dose of 15 microCi of drug in 10%ethanol saline; assay type: ADME, organism-based; procedure, shortened: as §1
Rattus norvegicus [21] = assay: Tested in vivo for the biodistribution in blood of female rat at 1 hour after intravenous dose of 15 microCi of drug in 10%ethanol saline; assay type: ADME, organism-based; procedure, shortened: as §2
Rattus norvegicus [22] = assay: Tested in vivo for the biodistribution in blood of female rat at 1 hour after intravenous dose of 15 microCi of the drug and 15 u g of estradiol; assay type: ADME, organism-based
Rattus norvegicus [23] = assay: Tested in vivo for the biodistribution in rat bone after 3 hours following an intravenous dose of 15 microCi of drug in 10%ethanol saline; assay type: ADME, organism-based, Bone element; procedure, shortened: as §2
Rattus norvegicus [24] = assay: Tested in vivo for the biodistribution in rat kidney at 1 hour after intravenous dose of 15 microCi of drug in 10%ethanol saline; assay type: ADME, organism-based; procedure, shortened: as §2
Rattus norvegicus [25] = assay: Tested in vivo for the biodistribution in rat kidney at 1 hour after intravenous dose of 15 microCi of the drug and 15 u g of estradiol; assay type: ADME, organism-based
Rattus norvegicus [26] = assay: Tested in vivo for the biodistribution in rat kidney after 3 hours following an intravenous dose of 15 microCi of drug in 10%ethanol saline; assay type: ADME, organism-based; procedure, shortened: as §2
Rattus norvegicus [27] = assay: Tested in vivo for the biodistribution in rat liver after 3 hours following an intravenous dose of 15 microCi of drug in 10%ethanol saline; assay type: ADME, organism-based; procedure, shortened: as §3
Rattus norvegicus [28] = assay: Tested in vivo for the biodistribution in rat liver at 1 hour after intravenous dose of 15 microCi of the drug and 15 u g of estradiol; assay type: ADME, organism-based; procedure, shortened: as §3
Rattus norvegicus [29] = assay: Tested in vivo for the biodistribution in rat muscle after 3 hours following an intravenous dose of 15 microCi of drug in 10%ethanol saline; assay type: ADME, organism-based, Muscle tissue; procedure, shortened: as §3
[30] = Partition coefficient (logP); assay type: physicochemical; conditions: octanol/water
Procedure, shortened: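 Octanol/water log P estimated from log k'w measured by reversed-phase HPLC (Minick method) on a C8 silica column.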

[31] = molecular target: T1, Alpha-fetoprotein (Rattus norvegicus) (UniProt P02773); assay: Relative binding affinity for Alphafetoprotein
T1 sequence (whole entry): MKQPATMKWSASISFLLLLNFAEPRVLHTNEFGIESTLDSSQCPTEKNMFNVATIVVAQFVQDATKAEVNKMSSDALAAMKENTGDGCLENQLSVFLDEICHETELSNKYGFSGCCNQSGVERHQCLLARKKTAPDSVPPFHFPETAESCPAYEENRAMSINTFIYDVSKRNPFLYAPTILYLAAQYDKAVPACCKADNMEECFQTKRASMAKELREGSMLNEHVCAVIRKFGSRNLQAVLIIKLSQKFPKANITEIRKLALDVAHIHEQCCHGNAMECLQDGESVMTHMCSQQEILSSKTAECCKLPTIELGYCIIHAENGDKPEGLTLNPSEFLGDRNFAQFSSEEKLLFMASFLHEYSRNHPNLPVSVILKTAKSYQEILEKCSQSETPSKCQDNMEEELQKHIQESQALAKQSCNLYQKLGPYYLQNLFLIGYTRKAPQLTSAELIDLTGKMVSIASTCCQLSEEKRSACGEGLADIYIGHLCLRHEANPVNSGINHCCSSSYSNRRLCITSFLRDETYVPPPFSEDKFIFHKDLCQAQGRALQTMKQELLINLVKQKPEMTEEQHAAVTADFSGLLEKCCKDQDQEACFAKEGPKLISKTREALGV

[32] = molecular target: T2, Sex hormone-binding globulin (Homo sapiens) (UniProt P04278); assay: Relative binding affinity against sex steroid binding protein (SBP)
T2 sequence (whole entry): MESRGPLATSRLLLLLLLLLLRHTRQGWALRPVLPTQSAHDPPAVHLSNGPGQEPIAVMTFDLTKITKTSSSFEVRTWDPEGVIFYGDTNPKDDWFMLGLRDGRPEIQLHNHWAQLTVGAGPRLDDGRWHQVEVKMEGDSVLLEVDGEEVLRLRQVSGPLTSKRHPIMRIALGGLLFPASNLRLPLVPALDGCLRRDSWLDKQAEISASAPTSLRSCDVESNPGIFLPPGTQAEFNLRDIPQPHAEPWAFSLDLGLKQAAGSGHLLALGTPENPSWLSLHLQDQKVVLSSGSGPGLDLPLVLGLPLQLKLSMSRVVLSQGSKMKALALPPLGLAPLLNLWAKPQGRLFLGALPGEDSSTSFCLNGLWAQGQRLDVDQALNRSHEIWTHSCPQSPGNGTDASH

Rattus norvegicus [33] = assay: Tested in vivo for the biodistribution in rat ovaries at 1 hour after intravenous dose of 15 microCi of drug in 10%ethanol saline; assay type: ADME, organism-based, Female gonad; procedure, shortened: as §3
Rattus norvegicus [34] = assay: Tested in vivo for the biodistribution in rat uterus/muscle at 1 hour after intravenous dose of 15 microCi of drug in 10%ethanol saline; assay type: ADME, organism-based, Muscle tissue; procedure, shortened: as §1
Rattus norvegicus [35] = assay: Tested in vivo for the biodistribution in rat liver at 1 hour after intravenous dose of 15 microCi of drug in 10%ethanol saline; assay type: ADME, organism-based; procedure, shortened: as §3
Rattus norvegicus [36] = assay: Tested in vivo for the biodistribution in rat uterus/blood after 3 hours following an intravenous dose of 15 microCi of drug in 10%ethanol saline; assay type: ADME, organism-based; procedure, shortened: as §1
[37] = molecular target: T3, Estrogen receptor (Rattus norvegicus) (UniProt P06211+Q62986)
[38] = molecular target: T3, Estrogen receptor (Rattus norvegicus); remark: listed apart in the source

- Injected (Rattus norvegicus [1]): 6.3%
- Injected (Rattus norvegicus [2]): 22.88%
- Injected (Rattus norvegicus [3]): 7.11%
- Injected (Rattus norvegicus [4]): 0.084%
- Injected (Rattus norvegicus [5]): 0.889%
- Injected (Rattus norvegicus [6]): 1.057%
- Injected (Rattus norvegicus [7]): 1.294%
- Injected (Rattus norvegicus [8]): 2.742%
- Injected (Rattus norvegicus [9]): 1.063%
- Injected (Rattus norvegicus [10]): 0.513%
- Injected (Rattus norvegicus [11]): 0.189%
- Injected (Rattus norvegicus [12]): 1.692%
- Injected (Rattus norvegicus [13]): 1.054%
- Injected (Rattus norvegicus [14]): 0.453%
- Injected (Rattus norvegicus [15]): 0.779%
- Injected (Rattus norvegicus [16]): 0.186%
- Injected (Rattus norvegicus [17]): 6.89%
- Injected (Rattus norvegicus [18]): 5.57%
- Injected (Rattus norvegicus [19]): 1.214%
- Injected (Rattus norvegicus [20]): 52.37%
- Injected (Rattus norvegicus [21]): 0.108%
- Injected (Rattus norvegicus [22]): 0.202%
- Injected (Rattus norvegicus [23]): 1.077%
- Injected (Rattus norvegicus [24]): 2.534%
- Injected (Rattus norvegicus [25]): 1.716%
- Injected (Rattus norvegicus [26]): 1.413%
- Injected (Rattus norvegicus [27]): 1.822%
- Injected (Rattus norvegicus [28]): 3.615%
- Injected (Rattus norvegicus [29]): 0.307%
- logP [30]: 3.72
- relative binding affinity (RBA) [31]: 0.079
- relative binding affinity (RBA) [32]: 0.55
- Injected (Rattus norvegicus [33]): 2.991%
- Injected (Rattus norvegicus [34]): 10.81%
- Injected (Rattus norvegicus [35]): 2.331%
- Injected (Rattus norvegicus [36]): 82.19%
- NSB [37]: 1.6
- BSI [38]: 158
Compound: CC[C@H]1C[C@]2(C)[C@@H](O)[C@@H](F)C[C@H]2[C@@H]2CCc3cc(O)ccc3[C@@H]12
